High-throughput results (PubChem)
Jurkat NFkB inh: lowers PMA/ionomycin-induced NF-kB signal in Jurkat cells; PMA/ionomycin-induced NF-kB luciferase reporter, luminescence; hit rate 0.53% among 330,000; inhibition, % at 4 µM; in the data active = inhibition above about 50%
aSyn UTR inh: MLPCN primary screen, SNCA 5' untranslated region; inhibition, % (tested at 7.5 µM); hit rate 0.82% among 300,000; alpha-synuclein 5'UTR reporter, inhibitor activity; in the data active = inhibition above about 60%; inconclusive = no clear call, values can overlap the other calls;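 also: H4 neuroglioblastoma cells stably carrying SNCA 5'UTR luciferase fusion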
VIM-2 inhibitor: inhibitors of Pseudomonas aeruginosa VIM-2 metallo-beta-lactamase; inhibition, % at 5.6 µM; hit rate 0.89% among 290,000; AID 1527; purified VIM-2, nitrocefin hydrolysis, epi-absorbance fluorescence;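 active = inhibition above the mean of all tested compounds plus 3 SD, cutoff set per screening run, cut at about 7.5% in these data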;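 also: red hydrolysis product quenches plate fluorescence so inhibitors raise well fluorescence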
IMP-1 inhibitor: inhibitors of Pseudomonas aeruginosa IMP-1 metallo-beta-lactamase; purified IMP-1, nitrocefin hydrolysis, epi-absorbance fluorescence; hit rate 0.45% among 290,000; inhibition, % at 5.6 µM; AID 1556;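 active = inhibition above the mean plus 3 SD of all compounds in the same screening run, cut at about 4.5% in these data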
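Assay system: purified recombinant IMP-1 beta-lactamase. Input: IMP-1 0.2 nM before substrate addition. Buffer or medium: Zinc- and detergent-supplemented HEPES buffer, pH 7.1. Schedule: 25 °C, 15 min preincubation, 25 min reaction. Signal: Epi-absorbance fluorescence, 480 nm excitation, 530 nm emission. Evaluation: percent inhibition from optical density relative to buffer-blank wells.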
697 NFkB inh: inhibitors of the PMA/ionomycin-induced NF-kB reporter in 697 B cells; 697 B-cell NF-kB luciferase reporter, 16 h; inhibition, % at 4 µM; hit rate 0.33% among 330,000; AID 435022; in the data active = inhibition above about 35%
Mdm2 MdmX PPI: inhibitors of human Mdm2/MdmX interaction; SaOS-2 split-luciferase Mdm2/MdmX complementation, luminescence; O15151+Q00987; inhibition, % at 8 µM; hit rate 3% among 330,000;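 active = inhibition of at least 50% at 8 µM in the primary screen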
Target sequence (O15151 whole entry, looked up): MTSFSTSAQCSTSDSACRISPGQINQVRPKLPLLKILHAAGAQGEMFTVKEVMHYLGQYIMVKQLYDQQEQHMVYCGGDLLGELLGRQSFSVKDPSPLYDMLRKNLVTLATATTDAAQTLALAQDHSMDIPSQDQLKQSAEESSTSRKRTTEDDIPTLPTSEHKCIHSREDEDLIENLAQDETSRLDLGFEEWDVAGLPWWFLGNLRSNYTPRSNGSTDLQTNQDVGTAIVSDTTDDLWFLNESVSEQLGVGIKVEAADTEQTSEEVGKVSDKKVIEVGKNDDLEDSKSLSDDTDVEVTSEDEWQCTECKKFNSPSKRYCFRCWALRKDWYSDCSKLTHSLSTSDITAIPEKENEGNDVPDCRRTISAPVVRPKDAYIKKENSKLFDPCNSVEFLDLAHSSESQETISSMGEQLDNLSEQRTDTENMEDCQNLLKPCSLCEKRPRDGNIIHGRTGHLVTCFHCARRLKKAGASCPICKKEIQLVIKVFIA
Target sequence (Q00987 whole entry, looked up): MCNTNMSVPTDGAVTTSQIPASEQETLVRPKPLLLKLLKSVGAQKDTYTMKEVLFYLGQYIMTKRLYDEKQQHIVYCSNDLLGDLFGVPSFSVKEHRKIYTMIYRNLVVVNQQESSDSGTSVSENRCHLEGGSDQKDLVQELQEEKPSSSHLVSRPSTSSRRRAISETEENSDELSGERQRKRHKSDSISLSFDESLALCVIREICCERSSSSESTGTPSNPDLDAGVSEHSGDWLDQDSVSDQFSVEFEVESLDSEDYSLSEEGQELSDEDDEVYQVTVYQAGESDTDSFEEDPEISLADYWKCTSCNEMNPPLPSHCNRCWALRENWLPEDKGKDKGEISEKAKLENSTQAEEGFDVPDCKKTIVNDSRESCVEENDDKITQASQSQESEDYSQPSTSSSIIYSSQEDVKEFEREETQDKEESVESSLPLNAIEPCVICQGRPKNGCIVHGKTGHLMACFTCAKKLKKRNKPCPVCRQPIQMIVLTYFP
Mdm2 MdmX conf: human Mdm2/MdmX binding inhibition, confirmed; shares compounds with Mdm2 MdmX PPI; AID 489028; inhibition, % at 8 µM; hit rate 55% among 10,000; luminescent assay; in the data active = inhibition above about 40%
Full FLuc ctr: full-length luciferase inhibition in Mdm2/MdmX counter-screen; shares compounds with Mdm2 MdmX PPI; SaOS-2 full-length luciferase counterscreen, luminescence; inhibition, % at 8 µM; hit rate 77% among 6,200; AID 504607;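 active = mean inhibition at 8 µM reaching about 37%, which flags the compound as non-specific, limit read from the data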;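 also: p53-null SaOS-2 cells with luciferase driven by a doxycycline-inducible promoter; compound on cells about two nights before reading with doxycycline added after day one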
Numbers stand for hits. Most compounds without a hit are left out; they make up all but 4.7% or so of the library.

For CCN(CC)S(=O)(=O)c1ccc(C)c(NC(=O)CNc2cccc(S(=O)(=O)N3CCCC3)c2)c1 the results were Jurkat NFkB inh inactive, aSyn UTR inh inactive, 697 NFkB inh inactive and Mdm2 MdmX PPI inactive.
COc1cccc(NC(=O)Cn2c3ccc(OC)cc3c3nc4n(c(=O)c32)CCS4)c1 was read as Jurkat NFkB inh inactive, aSyn UTR inh inactive, VIM-2 inhibitor inactive, IMP-1 inhibitor inactive, 697 NFkB inh inactive and Mdm2 MdmX PPI inactive.
`O=C(c1ccc([N+](=O)[O-])o1)N1CCN(c2nc3c(Cl)cccc3s2)CC1` gave Jurkat NFkB inh inactive, aSyn UTR inh inactive, 697 NFkB inh inactive, Mdm2 MdmX PPI 56, Mdm2 MdmX conf 43 and Full FLuc ctr 65.
Cn1c(=O)cc(OCC(=O)NC2CCCCC2)c2ccccc21 was read as Jurkat NFkB inh inactive, aSyn UTR inh inactive, VIM-2 inhibitor inactive, IMP-1 inhibitor inactive, 697 NFkB inh inactive and Mdm2 MdmX PPI inactive.
CCCCOC(=O)NS(=O)(=O)c1sc(CC(C)C)cc1-c1ccc(Cn2c(CC)nc3c(C)cc(C)nc32)cc1 was read as Jurkat NFkB inh inactive, 697 NFkB inh inactive, Mdm2 MdmX PPI 89.4, Mdm2 MdmX conf inactive and Full FLuc ctr 71.8.
For CCOC(=O)C1CCN(C(=O)COC(=O)CN(C)S(=O)(=O)c2ccc(NC(C)=O)cc2)CC1 the results were Jurkat NFkB inh inactive, aSyn UTR inh inactive, VIM-2 inhibitor inactive, IMP-1 inhibitor inactive, 697 NFkB inh inactive and Mdm2 MdmX PPI inactive.
For Cc1ccc2nc(C(F)(F)F)c(C#N)c(N)c2c1 the results were Jurkat NFkB inh inactive, aSyn UTR inh inactive, VIM-2 inhibitor inactive, IMP-1 inhibitor inactive, 697 NFkB inh inactive, Mdm2 MdmX PPI 85.0, Mdm2 MdmX conf 67.2 and Full FLuc ctr inactive.
CC(=O)c1ccc(N=Nc2ccc(N(C)C)cc2)cc1 was read as Jurkat NFkB inh inactive, aSyn UTR inh inactive, VIM-2 inhibitor inactive, IMP-1 inhibitor inactive, 697 NFkB inh inactive and Mdm2 MdmX PPI inactive.
For O=C(Cn1cnc2c(nnn2-c2cccc(F)c2)c1=O)Nc1ccc2c(c1)OCCO2 the results were Jurkat NFkB inh inactive, aSyn UTR inh inactive, VIM-2 inhibitor inactive, IMP-1 inhibitor inactive, 697 NFkB inh inactive, Mdm2 MdmX PPI 52 and Mdm2 MdmX conf inactive.
For Cc1cc(NC(=O)COC(=O)c2oc3c(ccc4ccccc43)c2C)no1 the results were Jurkat NFkB inh inactive, aSyn UTR inh inactive, VIM-2 inhibitor inactive, IMP-1 inhibitor inactive, 697 NFkB inh inactive, Mdm2 MdmX PPI 59, Mdm2 MdmX conf inactive and Full FLuc ctr 59.
For O=C(N/N=C/c1c(F)cccc1Cl)C(=O)N1CCCCCC1 the results were Jurkat NFkB inh inactive, aSyn UTR inh inactive, VIM-2 inhibitor inactive, IMP-1 inhibitor inactive, 697 NFkB inh inactive, Mdm2 MdmX PPI 56.4 and Mdm2 MdmX conf inactive.
`O=C(c1c[nH]c2ccccc12)C(O)C(c1ccccc1)N1CCOCC1` (configuration not stated) gave Jurkat NFkB inh inactive, aSyn UTR inh inactive, VIM-2 inhibitor inactive, IMP-1 inhibitor inactive, 697 NFkB inh inactive and Mdm2 MdmX PPI inactive.
Screening Cc1cc(C)n(-c2nc(NCCN(C)C)c3c4c(sc3n2)CCCC4)n1 returned Jurkat NFkB inh inactive, aSyn UTR inh 116, VIM-2 inhibitor inactive, IMP-1 inhibitor inactive, 697 NFkB inh inactive, Mdm2 MdmX PPI 100, Mdm2 MdmX conf 89 and Full FLuc ctr inactive.
Screening COc1ccc(/C=N\NC(=O)COc2ccccc2Cl)cc1Cn1nc(C)cc1C returned Jurkat NFkB inh inactive, aSyn UTR inh inactive, VIM-2 inhibitor inactive, IMP-1 inhibitor inactive, 697 NFkB inh inactive and Mdm2 MdmX PPI inactive.
COc1ccccc1CNS(=O)(=O)c1c(C(=O)N2CCCCC2)c(C)n(C)c1C was read as Jurkat NFkB inh inactive, aSyn UTR inh inactive, VIM-2 inhibitor inactive, IMP-1 inhibitor inactive, 697 NFkB inh inactive and Mdm2 MdmX PPI inactive.
Screening O=C(COc1ccc(S(=O)(=O)N2CCCCC2)cc1)N1CCCC1 returned Jurkat NFkB inh inactive, aSyn UTR inh inactive, VIM-2 inhibitor inactive, IMP-1 inhibitor inactive, 697 NFkB inh inactive and Mdm2 MdmX PPI inactive.
Screening Cc1nonc1NC(=O)CSc1nc(C2CCCCC2)nc2ccccc12 returned Jurkat NFkB inh inactive, aSyn UTR inh inactive, VIM-2 inhibitor inactive, IMP-1 inhibitor inactive, 697 NFkB inh inactive and Mdm2 MdmX PPI inactive.
Screening Cc1cccc(CC(=O)OCn2nnc3ccccc3c2=O)c1 returned Jurkat NFkB inh inactive, aSyn UTR inh inactive, VIM-2 inhibitor inactive, IMP-1 inhibitor inactive, 697 NFkB inh inactive and Mdm2 MdmX PPI inactive.
NC(=O)C1Cc2ccccc2CN1C(=O)c1nn(Cc2ccccc2)c(=O)c2ccccc12 (configuration not stated) was read as Jurkat NFkB inh inactive, 697 NFkB inh inactive and Mdm2 MdmX PPI inactive.
Screening CCc1ccc(C(O)(CC(C)C)C(CN2CCOCC2)c2ccccc2)cc1 (configuration not stated) returned Jurkat NFkB inh inactive, aSyn UTR inh inconclusive, VIM-2 inhibitor inactive, IMP-1 inhibitor inactive, 697 NFkB inh inactive, Mdm2 MdmX PPI 83, Mdm2 MdmX conf 85 and Full FLuc ctr inactive.
Screening COc1cccc(OC)c1OCc1cc(C2C3CCCC=C3C(C#N)=C(N)C2(C#N)C#N)c(C)cc1C (configuration not stated) returned Jurkat NFkB inh inactive, aSyn UTR inh inactive, VIM-2 inhibitor inactive, IMP-1 inhibitor inactive, 697 NFkB inh inactive, Mdm2 MdmX PPI 51 and Mdm2 MdmX conf inactive.
Screening N#CC1=C(N)OC2=C(CC/C2=C\c2ccccc2Cl)C1c1ccccc1Cl (configuration not stated) returned Jurkat NFkB inh inactive, aSyn UTR inh inactive, VIM-2 inhibitor inactive, IMP-1 inhibitor inactive, 697 NFkB inh inactive, Mdm2 MdmX PPI 66 and Mdm2 MdmX conf inactive.
CCN1CCN(C(=O)c2ccc(-c3nc4ccccc4s3)s2)CC1 was read as Jurkat NFkB inh inactive, aSyn UTR inh inactive, VIM-2 inhibitor inactive, IMP-1 inhibitor inactive, 697 NFkB inh inactive and Mdm2 MdmX PPI inactive.
Screening CCOc1ccc(/C=C/C(O)=C2/C(=O)N(C)C3(C)CC2c2ccccc2O3)cc1OC (configuration not stated) returned Jurkat NFkB inh inactive, aSyn UTR inh inactive, VIM-2 inhibitor inactive, IMP-1 inhibitor inactive, 697 NFkB inh inactive, Mdm2 MdmX PPI 66.6, Mdm2 MdmX conf 69.2 and Full FLuc ctr 41.3.
Screening COc1cc(C(=O)NCCCCCCNC(=O)c2cc(OC)c(OC)c(OC)c2)cc(OC)c1OC returned Jurkat NFkB inh inactive, aSyn UTR inh inactive, VIM-2 inhibitor inactive, IMP-1 inhibitor inactive, 697 NFkB inh inactive, Mdm2 MdmX PPI 52 and Mdm2 MdmX conf inactive.
Screening CC(=O)Nc1ccc(NC(=O)CSc2nnnn2-c2ccc3c(c2)OCCO3)cc1 returned Jurkat NFkB inh inactive, aSyn UTR inh inactive, VIM-2 inhibitor inactive, IMP-1 inhibitor inactive, 697 NFkB inh inactive, Mdm2 MdmX PPI 51 and Mdm2 MdmX conf inactive.
